Measured values from ChEMBL document CHEMBL1649161, “Pharmacokinetics of EDP-420 after ascending single oral doses in healthy adult volunteers” (Antimicrob Agents Chemother, 2009).
Values after ≈ are worked out from the molar mass of the structure shown.

How the values were obtained:
[1] = Renal clearance in healthy human assessed as cumulative fraction excreted unchanged in urine at 200 mg, po administered as single dose measured after 48 hrs; assay type: ADME, organism-based; conditions: read-out: Fraction Recovered in urine
In short: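 After a single oral fasted suspension dose in healthy adults (6 per group), urine was collected in intervals to 48 h and measured by LC-MS/MS. fe0-48 = Ae0-48 (summed interval volume × concentration) / dose × 100%; the mean was reported.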

[2] = Renal clearance in healthy human assessed as cumulative fraction excreted unchanged in urine at 400 mg, po administered as single dose measured after 48 hrs; assay type: ADME, organism-based; conditions: read-out: Fraction Recovered in urine
In short: (§1)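 Urine collected predose and over 0–2, 2–4, 4–6, 6–8, 8–12, 12–24 and 24–48 h after a single oral suspension dose, given after an 8-h fast with no food for 4 h after. Volumes measured, stored at −20°C, EDP-420 quantified by LC-MS/MS. fe0-48 = Ae0-48/dose × 100%, where Ae0-48 is the sum of volume × concentration over the intervals. Six active subjects per dose.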

[3] = Elimination rate constant in healthy human plasma at 800 mg, po administered as single dose measured after 120 hrs; assay type: ADME, organism-based
[4] = Apparent oral clearance in healthy human plasma at 1200 mg, po administered as single dose measured after 120 hrs; assay type: ADME, organism-based
In short: (§2)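 Single oral suspension dose in fasted healthy adults (6 per group). Plasma was collected to 120 h and measured by LC-MS/MS (1–1,000 ng/ml). Apparent oral clearance was dose divided by AUC0-∞ (noncompartmental, linear-up/log-down trapezoid extrapolated with Clast/λz); the mean was reported.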

[5] = Elimination rate constant in healthy human plasma at 100 mg, po administered as single dose measured after 120 hrs; assay type: ADME, organism-based
[6] = AUC (0 to infinity) in healthy human plasma at 1200 mg, po administered as single dose measured after 120 hrs; assay type: ADME, organism-based; set-up: dose 1200 mg, route oral, time infinity
In short: (§3)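 Healthy adults (6 per dose group) received a single oral suspension after an 8-h fast, with food withheld 4 h. EDTA blood was drawn predose to 120 h. Plasma was protein-precipitated with ACN and assayed by LC-MS/MS (clarithromycin internal standard; range 1–1,000 ng/ml). AUC0-last was computed by linear-up/log-down trapezoid; AUC0-∞ added Clast/λz. Values are noncompartmental means.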

[7] = AUC (0 to last) in healthy human plasma at 800 mg, po administered as single dose measured after 120 hrs; assay type: ADME, organism-based; set-up: dose 800 mg, route oral, time 0 - last; in short: as §3
[8] = Apparent volume of distribution in healthy human plasma at 800 mg, po administered as single dose measured after 120 hrs; assay type: ADME, organism-based
[9] = Renal clearance in healthy human at 800 mg, po administered as single dose measured after 48 hrs; assay type: ADME, organism-based, Kidney; conditions: in vivo, read-out: CL_renal (converted)
In short: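 Healthy adults (6 active per dose) got a single oral suspension dose after an 8-h fast, with food withheld 4 h. Urine over 0–48 h in intervals and serial EDTA plasma were assayed by validated LC-MS/MS, with plasma calibration from 1 to 1,000 ng/ml. CLR = Ae0-48 (urine volume × concentration summed) divided by plasma AUC0-48.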

Homo sapiens [10] = assay: Toxicity in healthy human assessed as incidence of elevated hepatic transaminase levels at 100 to 1200 mg, po administered as single dose; assay type: organism-based; conditions: in vivo
In short: (§4)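 Randomized, double-blind, placebo-controlled single ascending dose study with eight subjects per group (6 drug, 2 placebo of microcrystalline cellulose). Subjects were fasted before dosing. Safety labs were done at 120 h, with a full chemistry panel also at 72 and 96 h for the top dose. Final evaluation on day 8–10, with adverse events recorded.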

Homo sapiens [11] = assay: Renal clearance in healthy human assessed as cumulative amount excreted in urine at 1200 mg, po administered as single dose measured after 48 hrs; assay type: ADME, organism-based; conditions: in vivo
In short: (§5)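 Healthy adults (6 per dose) received a single fasted oral suspension dose. Urine was collected predose and over 0–2, 2–4, 4–6, 6–8, 8–12, 12–24 and 24–48 h intervals, volumes were recorded, and aliquots were stored at −20°C. Samples were assayed by LC-MS/MS. Ae0-48 is the summed volume × concentration over all intervals; the mean was reported.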

Homo sapiens [12] = assay: Renal clearance in healthy human assessed as cumulative amount excreted in urine at 100 mg, po administered as single dose measured after 48 hrs; assay type: ADME, organism-based; conditions: in vivo; in short: as §5
[13] = AUC (0 to infinity) in healthy human plasma at 200 mg, po administered as single dose measured after 120 hrs; assay type: ADME, organism-based; set-up: dose 200 mg, route oral, time infinity; in short: as §3
[14] = Cmax in healthy human plasma at 100 mg, po administered as single dose measured after 120 hrs; assay type: ADME, organism-based; set-up: dose 100 mg, route oral
In short: (§6)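 Healthy adults (n = 6 per dose) took a single oral suspension fasted (8 h before, 4 h after). Plasma was sampled from 0.25 to 120 h postdose and quantified by validated LC-MS/MS after acetonitrile precipitation (LLOQ 1 ng/ml). Cmax was read directly from observed concentration–time data; the group mean was reported.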

[15] = Elimination rate constant in healthy human plasma at 400 mg, po administered as single dose measured after 120 hrs; assay type: ADME, organism-based
[16] = Half life in healthy human plasma at 800 mg, po administered as single dose measured after 120 hrs; assay type: ADME, organism-based
[17] = Elimination rate constant in healthy human plasma at 200 mg, po administered as single dose measured after 120 hrs; assay type: ADME, organism-based
[18] = AUC (0 to last) in healthy human plasma at 100 mg, po administered as single dose measured after 120 hrs; assay type: ADME, organism-based; set-up: dose 100 mg, route oral, time 0 - last; in short: as §3
[19] = AUC (0 to last) in healthy human plasma at 200 mg, po administered as single dose measured after 120 hrs; assay type: ADME, organism-based; set-up: dose 200 mg, time 0 - last, route oral; in short: as §3
Homo sapiens [20] = assay: Toxicity in healthy human assessed as changes in prothrombin time at 100 to 1200 mg, po administered as single dose; assay type: organism-based; conditions: in vivo; in short: as §4
[21] = Apparent oral clearance in healthy human plasma at 100 mg, po administered as single dose measured after 120 hrs; assay type: ADME, organism-based; in short: as §2
[22] = Tmax in healthy human plasma at 200 mg, po administered as single dose measured after 120 hrs; assay type: ADME, organism-based
In short: (§7)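 Fasted healthy adults (n = 6 per group) took one oral suspension dose. Plasma was sampled from predose through 0.25–120 h postdose and measured by validated LC-MS/MS (lower limit 1 ng/ml). Tmax was read directly from observed concentration–time data using actual sampling times and reported as median with range.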

[23] = Renal clearance in healthy human assessed as cumulative fraction excreted unchanged in urine at 800 mg, po administered as single dose measured after 48 hrs; assay type: ADME, organism-based; conditions: read-out: Fraction Recovered in urine; in short: as §1
[24] = Cmax in healthy human plasma at 800 mg, po administered as single dose measured after 120 hrs; assay type: ADME, organism-based; set-up: dose 800 mg, route oral; in short: as §6
[25] = Tmax in healthy human plasma at 400 mg, po administered as single dose measured after 120 hrs; assay type: ADME, organism-based; in short: as §7
Homo sapiens [26] = assay: Toxicity in healthy human assessed as changes in physical parameters signs at 100 to 1200 mg, po administered as single dose; assay type: organism-based; conditions: in vivo
Homo sapiens [27] = assay: Renal clearance in healthy human assessed as cumulative amount excreted in urine at 200 mg, po administered as single dose measured after 48 hrs; assay type: ADME, organism-based; conditions: in vivo; in short: as §5
[28] = Apparent oral clearance in healthy human plasma at 400 mg, po administered as single dose measured after 120 hrs; assay type: ADME, organism-based; in short: as §2
[29] = AUC (0 to infinity) in healthy human plasma at 800 mg, po administered as single dose measured after 120 hrs; assay type: ADME, organism-based; set-up: dose 800 mg, route oral, time infinity; in short: as §3
Streptococcus pneumoniae = assay: Antimicrobial activity against Streptococcus pneumoniae; assay type: functional

## CC[C@H]1OC(=O)[C@H](C)C(=O)[C@H](C)[C@@H](O[C@@H]2O[C@H](C)C[C@H](N(C)C)[C@H]2O)[C@@]2(C)C[C@@H](C)/C(=N\C(C)=O)[C@H](C)[C@@H](OC/C(=N\OCc3ccc(-n4cccn4)nc3)CO2)[C@]1(C)O [MODITHROMYCIN]
[1]
  dose excreted at 48 h: 12.3%
[2]
  dose excreted at 48 h: 10.5%
[3]
  k el at 120 h: 1.09e-05 s⁻¹
[4]
  CL/F: 523 mL/min
[5]
  k el at 120 h: 1.23e-05 s⁻¹
[6]
  AUC(0-inf): 38300 ng·h/mL
[7]
  AUC(0-t) at 120 h: 33400 ng·h/mL
[8]
  Vd/F: 601 L
[9]
  CL renal at 48 h: 57.5 mL/min
Homo sapiens [10]
  Activity: 23%
Homo sapiens [11]
  Amount Recovered in urine: 70.1 mg
Homo sapiens [12]
  Amount Recovered in urine: 8.57 mg
[13]
  AUC(0-inf): 7710 ng·h/mL
[14]
  Cmax: 196 ng/mL
[15]
  k el at 120 h: 1.22e-05 s⁻¹
[16]
  half-life: 17.6 h
[17]
  k el at 120 h: 1.22e-05 s⁻¹
[18]
  AUC(0-t) at 120 h: 3400 ng·h/mL
[19]
  AUC(0-t) at 120 h: 7650 ng·h/mL
Homo sapiens [20]
  Activity: Non-toxic
[21]
  CL/F: 485 mL/min
[22]
  Tmax: 2.5 h
[23]
  dose excreted at 48 h: 11.4%
[24]
  Cmax: 1070 ng/mL
[25]
  Tmax: 3.25 h
Homo sapiens [26]
  Activity: Non-toxic
Homo sapiens [27]
  Amount Recovered in urine: 24.5 mg
[28]
  CL/F: 463 mL/min
[29]
  AUC(0-inf): 33900 ng·h/mL
Streptococcus pneumoniae
  MIC: 0.25 µg/mL (≈ 0.297 µM)
